Reference: ChEMBL document CHEMBL3351600, “Sulfur, selenium and tellurium pseudopeptides: synthesis and biological evaluation” (Bioorg Med Chem, 2014)

How the values were obtained:
ACHN = assay: Growth inhibition of human ACHN cells after 48 hrs; assay type: functional
Outline: (§1)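 NCI-60 human tumour cell line panel screen run at the US National Cancer Institute under its standard cytotoxicity protocol. It covers leukaemia, NSCLC, colon, CNS, melanoma, ovarian, renal, prostate and breast lines. An initial single-dose test was followed by five-dose testing with 48 h compound exposure.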

CAKI-1 = assay: Growth inhibition of human CAKI-1 cells after 48 hrs; assay type: functional; conditions: CAKI-1, 48 h; outline: as §1
SN12C = assay: Growth inhibition of human SN12C cells after 48 hrs; assay type: functional
Outline: (§2)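 Run by the NCI 58-cell-line screen under its standard cytotoxicity protocol. Compounds were first tested at a single dose, then at five doses. Cells were exposed to compound for 48 h.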

TK-10 = assay: Growth inhibition of human TK10 cells after 48 hrs; assay type: functional; conditions: TK-10, 48 h; outline: as §2
[1] = Growth inhibition of human PC3 cells after 48 hrs; assay type: functional; conditions: PC-3, 48 h; outline: as §1
MCF7 [2] = assay: Growth inhibition of human MCF7 cells after 48 hrs; assay type: functional; conditions: MCF7, 48 h; outline: as §1
[3] = Growth inhibition of human Hs 578T cells after 48 hrs; assay type: functional; outline: as §1
MDA-MB-468 = assay: Growth inhibition of human MDA-MB-468 cells after 48 hrs; assay type: functional; conditions: MDA-MB-468, 48 h; outline: as §1
MCF7 [4] = assay: Cytotoxicity against human MCF7 cells assessed as cell viability after 24 hrs incubation by MTT assay; assay type: functional, cell-based; conditions: MCF7, 24 h
Outline: (§3)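 Cell lines came from DSMZ; primary human fibroblasts served as non-cancer controls. Cells were grown in medium with 10% FCS, seeded at 50,000 cells/ml, and grown 2 days at 37 °C, 10% CO2. Serial dilutions were then added for 24 h. MTT (final 0.5 mg/ml) was added for 2 h. Formazan was pelleted, PBS-washed, dissolved in isopropanol/0.4% HCl and read at 590 nm. Two parallel experiments were run. IC50 was taken as the concentration giving 50% of untreated-control absorbance.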

A-431 = assay: Cytotoxicity against human A431 cells assessed as cell viability after 24 hrs incubation by MTT assay; assay type: functional, cell-based; conditions: A-431, 24 h; outline: as §3
Saccharomyces cerevisiae = assay: Antimicrobial activity against Saccharomyces cerevisiae assessed as inhibition at 20 ug/6 mm disk after 1 to 2 days by agar diffusion assay; assay type: functional
Outline: (§4)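 Standard agar diffusion: 6-mm paper disks loaded with 20 µg of compound were placed on inoculated plates. Inhibition-zone diameter (mm) was read after 1 and 2 days of growth.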

Candida albicans = assay: Antimicrobial activity against Candida albicans assessed as inhibition at 20 ug/6 mm disk after 1 to 2 days by agar diffusion assay; assay type: functional; outline: as §4
Aspergillus niger = assay: Antimicrobial activity against Aspergillus niger assessed as inhibition at 20 ug/6 mm disk after 1 to 2 days by agar diffusion assay; assay type: functional; outline: as §4
Micrococcus luteus = assay: Antimicrobial activity against Micrococcus luteus assessed as inhibition at 20 ug/6 mm disk after 1 to 2 days by agar diffusion assay; assay type: functional; outline: as §4
Staphylococcus aureus = assay: Antimicrobial activity against Staphylococcus aureus assessed as inhibition at 20 ug/6 mm disk after 1 to 2 days by agar diffusion assay; assay type: functional; outline: as §4
Pseudomonas aeruginosa = assay: Antimicrobial activity against Pseudomonas aeruginosa assessed as inhibition at 20 ug/6 mm disk after 1 to 2 days by agar diffusion assay; assay type: functional; outline: as §4
Escherichia coli = assay: Antimicrobial activity against Escherichia coli tolC assessed as inhibition at 20 ug/6 mm disk after 1 to 2 days by agar diffusion assay; assay type: functional; outline: as §4
[5] = Growth inhibition of human RPMI8226 cells after 48 hrs; assay type: functional; conditions: RPMI-8226, 48 h; outline: as §1
A549 = assay: Growth inhibition of human A549/ATCC cells after 48 hrs; assay type: functional; conditions: A549, 48 h; outline: as §1
[6] = Growth inhibition of human EKVX cells after 48 hrs; assay type: functional; outline: as §1
HOP-62 = assay: Growth inhibition of human HOP62 cells after 48 hrs; assay type: functional; conditions: HOP-62, 48 h; outline: as §1
[7] = Growth inhibition of human HOP92 cells after 48 hrs; assay type: functional; conditions: HOP-92, 48 h; outline: as §1
NCI-H226 = assay: Growth inhibition of human NCI-H226 cells after 48 hrs; assay type: functional; conditions: NCI-H226, 48 h; outline: as §1
NCI-H322M = assay: Growth inhibition of human NCI-H322M cells after 48 hrs; assay type: functional; conditions: read-out: pLC50 (the source's name) (converted); outline: as §1
[8] = Growth inhibition of human HCT116 cells after 48 hrs; assay type: functional; conditions: HCT-116, 48 h; outline: as §1
KM12 = assay: Growth inhibition of human KM12 cells after 48 hrs; assay type: functional; conditions: KM12, 48 h; outline: as §1
U-251 = assay: Growth inhibition of human U251 cells after 48 hrs; assay type: functional; conditions: U-251, 48 h; outline: as §2
MDA-MB-435 = assay: Growth inhibition of human MDA-MB-435 cells after 48 hrs; assay type: functional; conditions: MDA-MB-435, 48 h; outline: as §1
[9] = Growth inhibition of human OVCAR4 cells after 48 hrs; assay type: functional; conditions: OVCAR-4, 48 h; outline: as §1
[10] = Growth inhibition of human OVCAR8 cells after 48 hrs; assay type: functional; conditions: OVCAR-8, 48 h; outline: as §1
[11] = Growth inhibition of human NCI-ADR-RES cells after 48 hrs; assay type: functional; outline: as §1
A498 = assay: Growth inhibition of human A498 cells after 48 hrs; assay type: functional; conditions: A498, 48 h; outline: as §1
[12] = read-out: pLC50 (the source's name) (converted)

COc1ccc(N(CC(=O)NCCC[Te]c2ccccc2)C(=O)c2ccccc2)cc1
GI50 (ACHN): 3.16 µM | LC50 (ACHN): 39.8 µM | TGI (ACHN; read-out: pTGI (converted)): 9.55 µM | GI50 (CAKI-1): 2.95 µM | LC50 (CAKI-1): > 100 µM | TGI (CAKI-1; read-out: pTGI (converted)): 14.8 µM | GI50 (SN12C): 2.69 µM | LC50 (SN12C): > 100 µM | TGI (SN12C; read-out: pTGI (converted)): 8.51 µM | GI50 (TK-10): 3.89 µM | LC50 (TK-10): 69.2 µM | TGI (TK-10; read-out: pTGI (converted)): 11.5 µM | GI50 [1]: 2.69 µM | LC50 [1]: > 100 µM | TGI ([1]; read-out: pTGI (converted)): 12.6 µM | GI50 (MCF7 [2]): 3.16 µM | LC50 (concentration killing 50% of cells) (MCF7 [2]): 75.9 µM | TGI (MCF7 [2]; read-out: pTGI (converted)): 10.7 µM | LC50 [3]: > 100 µM | GI50 (MDA-MB-468): 4.27 µM | LC50 (MDA-MB-468): 56.2 µM | TGI (MDA-MB-468; read-out: pTGI (converted)): 17.8 µM | IC50 (MCF7 [4]): 27 µM | IC50 (A-431): 5 µM | diameter of the inhibition zone (DIZ) (Saccharomyces cerevisiae): 0 mm | diameter of the inhibition zone (DIZ) (Candida albicans): 0 mm | diameter of the inhibition zone (DIZ) (Aspergillus niger): 10 mm | diameter of the inhibition zone (DIZ) (Micrococcus luteus): 13 mm | diameter of the inhibition zone (DIZ) (Staphylococcus aureus): 12 mm | diameter of the inhibition zone (DIZ) (Pseudomonas aeruginosa): 9 mm | diameter of the inhibition zone (DIZ) (Escherichia coli): 11 mm | GI50 [5]: 3.16 µM | CC50 [5, 12]: > 100 µM | TGI ([5]; read-out: pTGI (converted)): 19.1 µM | GI50 (A549): 0.38 µM | CC50 (A549; [12]): 17.8 µM | TGI (A549; read-out: pTGI (converted)): 2.14 µM | GI50 [6]: 4.07 µM | CC50 [6, 12]: > 100 µM | TGI ([6]; read-out: pTGI (converted)): 5.25 µM | GI50 (HOP-62): 2.4 µM | CC50 (HOP-62; [12]): 18.2 µM | TGI (HOP-62; read-out: pTGI (converted)): 5.37 µM | GI50 [7]: 4.07 µM | CC50 [7, 12]: 69.2 µM | TGI ([7]; read-out: pTGI (converted)): 10 µM | GI50 (NCI-H226): 2.63 µM | CC50 (NCI-H226; [12]): 100 µM | TGI (NCI-H226; read-out: pTGI (converted)): 7.24 µM | CC50 (NCI-H322M): > 100 µM | GI50 [8]: 2.57 µM | CC50 [8, 12]: 44.7 µM | TGI ([8]; read-out: pTGI (converted)): 10.2 µM | GI50 (KM12): 3.16 µM | CC50 (KM12; [12]): 46.8 µM | TGI (KM12; read-out: pTGI (converted)): 11.7 µM | GI50 (U-251): 2.82 µM | CC50 (U-251; [12]): 74.1 µM | TGI (U-251; read-out: pTGI (converted)): 9.33 µM | GI50 (MDA-MB-435): 8.13 µM | CC50 (MDA-MB-435; [12]): > 100 µM | TGI (MDA-MB-435; read-out: pTGI (converted)): 30.2 µM | GI50 [9]: 12 µM | LC50 [9]: 53.7 µM | TGI ([9]; read-out: pTGI (converted)): 25.1 µM | GI50 [10]: 3.02 µM | LC50 [10]: > 100 µM | TGI ([10]; read-out: pTGI (converted)): 8.13 µM | GI50 [11]: 3.24 µM | LC50 [11]: > 100 µM | TGI ([11]; read-out: pTGI (converted)): 10.7 µM | GI50 (A498): 2.19 µM | LC50 (A498): 25.1 µM | TGI (A498; read-out: pTGI (converted)): 5.37 µM | Retention_time: 0.89 min
